In the library only some 9.4% were active in any assay of this set; here they are far more common.
Lmaj promast = Leishmania major promastigote growth inhibition; 200,000 compounds, 9% hits; Leishmania major promastigotes, resazurin fluorescence viability; AID 1063; inhibition, % at 10 µM; in the data active means inhibition above about 50%;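 further: promastigotes grown with compound for 44 hours at 28 °C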
T cruzi repl = blocks replication of Trypanosoma cruzi. inhibition, % (no concentration beside the values). 300,000 compounds, 1.4% hits. T. cruzi beta-gal in NIH3T3, luminescence, 90 h;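 active means mean inhibition across valid replicates above about 55%, limit read from the data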;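 further: signal also drops with host cell toxicity which is not excluded here; 0% = plate median of DMSO wells and 100% = zero luminescence signal; higher percent means less beta-gal luminescence so fewer parasites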
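Test system: β-gal T. cruzi (Tulahuen C4) inside NIH/3T3 cells / Quantity: 5,000 cells/well / Measured by: luminescence from GalScreen with 0.05% NP40, read after 60 min / Medium: DMEM plus 2% FBS / Measure: parasite load inhibition, % / Reagent: Tulahuen C4 trypomastigotes, 5000/well / Schedule: co-culture of at least 90 h after 3 h attachment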
Beta apoptosis = beta cell apoptosis inhibition; INS-1E cytokine-induced death, ATP luminescence, 48 h; percent of positive-control rescue, neutral wells zero; protection from apoptosis, % (concentration not given with the values); 300,000 compounds, 0.8% hits; AID 435005;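 active means Every replicate reaches about 75%, or at least half do and their mean reaches it too, limit read from the data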;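 further: 0% = cytokine-treated negative control wells and 100% = positive control rescue; higher means more ATP so stronger rescue from cytokine killing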
Mdm2 MdmX PPI = inhibitors of human Mdm2/MdmX interaction; O15151+Q00987; SaOS-2 split-luciferase Mdm2/MdmX complementation, luminescence; inhibition, % at 8 µM; 330,000 compounds, 3% hits;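 active means inhibition of at least 50% at 8 µM in the primary screen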
CSC inhib = cancer stem cell inhibition; cancer stem cell-like cells viability, luminescence; inhibition, % at 7.5 µM; 300,000 compounds, 1.1% hits; AID 2717; in the data active means inhibition above about 75%; tested in HMLE shEcad cells
SKKanGAS inh = inhibitors of SKKanGAS S. pyogenes growth in kanamycin (SK-promoter or general growth effect); 300,000 compounds, 1.3% hits; inhibition, % at 7.5 µM; BacTiter-Glo, 6 h; AID 1662;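 active means mean replicate score, as percent of positive control median, at least 50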;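 further: strain carries kanamycin resistance gene driven by streptokinase promoter and grows in 40 µg/ml kanamycin; loss of luminescence reflects streptokinase promoter inhibition or plain growth inhibition; 0% = median of DMSO wells and 100% = positive control at its reference dose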
* marks the source's active call; other numbers are inactive results; . = no result shown.

SMILES	Lmaj promast	T cruzi repl	Beta apoptosis	Mdm2 MdmX PPI	CSC inhib	SKKanGAS inh
Cc1onc(-c2ccccc2Cl)c1C(=O)Nc1cccc(-c2nc3ncccn3c2C)c1	14	-4	.	-48	-8	1
COc1ccc(O)c(-c2cc(-c3ccc(F)cc3)n[nH]2)c1	.	1	6	-20	51	-4
O=C(NCC(c1cccnc1)N1CCN(c2ccc(F)cc2)CC1)OCc1ccccc1 (stereo not given)	99*	60*	1	6	4	2
Cn1nc(C(=O)NCCCN2CCCCC2)c2c1-c1ccccc1SC2	.	25	1	-1	0	3
Cc1cc(Br)ccc1S(=O)(=O)n1ccnc1C	84*	-10	-3	-24	-1	-1
COc1cc2c(cc1OC)[C@@H]1Cc3ccc(OC)c(OC)c3CN1CC2	.	56*	-15	24	-11	-4
COc1ccccc1Cn1c(=S)[nH]c2cc(C(=O)NCc3cccnc3)ccc2c1=O	-6	2	-1	-14	40	7
COc1cccc(CN(Cc2ccco2)C(c2ccc(F)cc2)c2nnnn2C(C)(C)C)c1 (stereo not given)	58*	34	15	7	65	-1
Cc1cccnc1NC(=O)c1cc2c(=O)oc3ccccc3c2s1	48	-4	-5	18	2	0
O=C(COc1ccc(Br)cc1Cl)NCCCN1CCOCC1	.	-5	.	9	-5	-2
CCCn1c(CN2CCN(C(=O)OCC)CC2)nc2cc(NC(=O)C(C)C)ccc21	.	-6	8	41	30	10
COc1ccc(C(=O)NCCS(=O)(=O)NCc2ccccc2OC)cc1	.	2	10	15	.	-1
O=C(CN1N=C(c2ccc(Cl)cc2)CCC1=O)NCc1cccnc1	1	-10	-2	-13	-13	-2
O=C1CN(C(=O)c2ccc(Br)o2)C(c2ccccc2)c2cc(Cl)ccc2N1 (stereo not given)	87*	19	-1	7	-10	-1
COc1cc(CNC(C)c2ccccc2)cc(Br)c1OCc1ccccc1 (stereo not given)	.	51	18	28	112*	8
COc1ccc(C(CC(=O)N2CCCC(C)C2)c2c(OC)cc(OC)c3c(-c4ccccc4)cc(=O)oc23)cc1 (stereo not given)	.	30	1	15	6	67*
Cc1[nH][nH]c(=O)c1C(c1c(C)[nH][nH]c1=O)c1cn(Cc2ccccc2Cl)c2ccccc12	28	-4	.	.	.	30
COc1ccc(C2SCC(=O)N2CC23CC4CC(CC(C4)C2)C3)cc1 (stereo not given)	33	61*	4	20	-9	21
CCOc1ccc2nc(NC(=O)c3c([N+](=O)[O-])cnn3CC)sc2c1	63*	1	-1	16	-5	6
CCCCn1nc2cc(C(=O)NCC34CC5CC(CC(C5)C3)C4)ccc2c1OC	59*	24	-5	9	30	6
Cc1ccc2ccc(C(Nc3ccccn3)c3ccccc3)c(O)c2n1 (stereo not given)	100*	44	.	43	.	85*
COc1ccc(OCC(=O)NNC(=S)NC(=O)C2CC2)cc1	.	-21	-1	16	.	63*
O=C(Cc1ccccc1)Nc1cc(Cl)ccc1Sc1ccccc1	60*	15	-4	2	70	6
CCOC(=O)c1ccc(NC(=S)N2CCN(CCO)CC2)cc1	.	-15	-2	-1	4	1
CCCC(=O)Nc1ccc(C(=O)Nc2cccc(OC)c2)cc1	-5	-5	-4	-18	0	-8
SMILES	Lmaj promast	T cruzi repl	Beta apoptosis	Mdm2 MdmX PPI	CSC inhib	SKKanGAS inh
Cc1cc2nc3c(nc2cc1C)CCCC3	.	-13	.	-26	.	-1
Cc1ccc(OCC(=O)NCCNC(=O)c2ccc(C)nc2)cc1	.	-11	3	8	.	1
Cc1ccc(S(=O)(=O)N2CCCCC2c2cccnc2)c(C)c1C (stereo not given)	.	54	98*	-9	15	-13
N#Cc1nc(COc2ccc(Cl)cc2)oc1NCc1ccc2c(c1)OCO2	75*	43	-8	21	-13	5
CC[n+]1c(/C=C/N(C)c2ccccc2)oc2ccc(Cl)cc21	100*	53	56	29	-6	-5
O=C(CN1C(=O)/C(=C/c2ccccc2F)Sc2ccccc21)N1CCN(c2ccccn2)CC1	15	18	2	21	6	4
O=c1[nH]c2cc(NCCO)c([N+](=O)[O-])cc2[nH]1	1	-3	0	13	.	2
CN(C1CCCCC1)S(=O)(=O)c1ccc(NC(=O)c2ccc(Br)o2)cc1	57*	34	12	14	12	-6
O=C(CCl)Nc1ccccc1Sc1ccccc1	54*	-11	-11	13	.	16
COc1ccc(N(CC(=O)Nc2ccc3c(c2)OCO3)S(=O)(=O)c2ccccc2)c(OC)c1	71*	20	4	-27	.	-7
O=C(c1cc2c(s1)CCCC2)N1CCN(Cc2ccc3c(c2)OCO3)CC1	94*	27	-6	30	.	0
CCN1CCN(C(=S)Nc2sc(C)c(-c3ccccc3)c2C(=O)OC)CC1	.	39	3	28	90*	6
CN(C)CCn1c2c(c(SCC(=O)NCc3ccccc3)nc1=O)CCCC2	.	5	-8	14	-10	0
COc1cc(CC(=O)Nc2ccc(S(=O)(=O)NC3=NCCCCC3)cc2)cc(OC)c1OC	-8	-12	-1	-14	-14	-6
O=C(OCC(=O)N(C1CCCCC1)C1CCCCC1)c1ccc(Cl)nc1	.	.	-1	13	-6	.
COc1cc(/C=N/n2cnnc2)ccc1OCCSc1ccc(C)cc1	55*	38	2	-1	1	-15
COc1cc2c(cc1OC)C1Cc3ccc(OC)c(OC)c3CN1CC2 (stereo not given)	95*	51	-15	19	-3	-4
c1ccc2sc(SCSc3nc4ccccc4s3)nc2c1	.	-3	4	28	38	54*
Cc1ccnc(NC(c2ccsc2)c2ccc3ccc(C)nc3c2O)c1 (stereo not given)	5	63*	-49	41	20	93*
C#CCN(Cc1ccco1)C(=O)c1ccc(OC2CCN(Cc3ccccn3)CC2)cc1	.	2	-2	-7	-1	0
O=C(Cn1ccc(NC(=O)OCc2ccccc2)nc1=O)NCCN1CCOCC1	.	.	0	15	-33	.
Cc1ccc(C(=O)Nc2nc3ccccc3n2CCN2CCCC2)cc1	39	15	10	-12	0	18
Nc1nc(Cl)nc2c1ncn2[C@@H]1O[C@H](CO)[C@@H](O)[C@H]1O	-2	12	-2	25	-9	1
CC(C)(C)C1CCC2(CC1)NC(=S)N(c1ccccc1)N2 (stereo not given)	58*	-23	-24	-2	-20	17
CCCN1CCN(CCCNC(=O)c2cc3c(=O)n(C)c4ccccc4c3n2C)CC1	15	0	2	.	16	-13
O=[N+]([O-])c1ccc(N/N=C/c2c[nH]c3ccccc23)c(S(=O)(=O)Nc2ccc(Cl)cc2)c1	24	29	12	18	101*	77*
